Test results published in ChEMBL document CHEMBL3227917, “Structure-activity relationships of dimeric Catharanthus alkaloids. 2. Experimental antitumor activities of N-substituted deacetylvinblastine amide (vindesine) sulfates” (J Med Chem, 1979).

Experiments:
[1] = test system: CHO; experiment: Mitotic arrest in CHO cells assessed as increase in cell accumulation at 0.002 ug/ml; type: functional, Cricetulus griseus
In short: (§1)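 Chinese hamster ovary cells in tissue culture, scored for mitotic arrest as increase in cells in mitotic arrest over control: +++, 40–50%; ++, 15–40%; +, 10–15%; ±, 7–10%; –, 3–7%. Cytotoxicity noted separately.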

[2] = Antitumor activity against mouse P1534 cells allografted in DBA2 mouse assessed as tumor growth inhibition at 0.25 mg/kg, ip administered daily for 8 to 10 days; type: functional; details: route intraperitoneal, read-out: TGI
In short: (§2)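 P1534(J) leukemia implanted sc in DBA2 mice; sulfate salts dosed ip daily for 8–10 days. Growth inhibition scored –, 0–25%; +, 26–50%; ++, 51–75%; +++, 76–100%; T, lethal to ≥5 of 10 animals per group. Average of one or more tests.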

[3] = test system: P388/VCR; experiment: Antitumor activity against mouse P388/VCR cells allografted in B6D2F1 mouse assessed as increase in host lifespan at 1.20 mg/kg, ip administered on days 1, 5 and 9; type: functional; details: dose 1.2 mg/kg; route intraperitoneal
In short: (§3)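 P388/VCR leukemia in groups of 10 B6D2F1 mice, run at Lilly using the cell strain received from NCI. Sulfate salts given ip on days 1, 5 and 9. Read-out is percent increase in lifespan.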

[4] = test system: P388/VCR; experiment: Antitumor activity against mouse P388/VCR cells allografted in CD2F1 mouse assessed as increase in host lifespan at 0.60 mg/kg, ip administered on days 1, 5 and 9; type: functional; details: dose 0.6 mg/kg; route intraperitoneal
In short: (§4)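 Groups of eight male CD2F1 mice bearing P388 leukemia, run at NCI. Sulfate salts given ip on days 1, 5 and 9. Read-out is percent increase in lifespan.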

[5] = test system: P388/S; experiment: Antitumor activity against mouse P388/S cells allografted in CD2F1 mouse assessed as increase in host lifespan at 1.67 mg/kg, ip administered on days 1, 5 and 9; type: functional; details: route intraperitoneal; in short: as §4
[6] = Antitumor activity against mouse P1534 cells allografted in DBA2 mouse assessed as tumor growth inhibition at 0.10 mg/kg, ip administered daily for 8 to 10 days; type: functional; details: route intraperitoneal, read-out: TGI; in short: as §2
[7] = Toxicity in iv dosed mouse assessed as lethality; type: organism-based; details: in vivo
[8] = test system: CHO; experiment: Cytotoxicity against CHO cells at 0.02 ug/ml; type: cell-based, Cricetulus griseus; details: chinese hamster; in short: as §1
[9] = Antitumor activity against mouse P388/VCR/I/63 cells allografted in Dublin-CDF1 mouse assessed as day of host death at 1.5 mg/kg, ip administered on days 1, 5 and 9 (reference value: 10 days); type: functional; details: route intraperitoneal
[10] = test system: P388/VCR; experiment: Antitumor activity against mouse P388/VCR cells allografted in CD2F1 mouse assessed as increase in host lifespan at 0.36 mg/kg, ip administered on days 1, 5 and 9; type: functional; details: route intraperitoneal; in short: as §4
[11] = test system: P388/S; experiment: Antitumor activity against mouse P388/S cells allografted in CD2F1 mouse assessed as increase in host lifespan at 0.60 mg/kg, ip administered on days 1, 5 and 9; type: functional; details: dose 0.6 mg/kg; route intraperitoneal; in short: as §4
[12] = test system: CHO; experiment: Mitotic arrest in CHO cells assessed as increase in cell accumulation at 0.02 ug/ml; type: functional, Cricetulus griseus; in short: as §1
[13] = Antitumor activity against mouse P388/VCR/I/63 cells allografted in Dublin-CDF1 mouse assessed as increase in host lifespan at 1.5 mg/kg, ip administered on days 1, 5 and 9; type: functional; details: route intraperitoneal
[14] = test system: P388/VCR; experiment: Antitumor activity against mouse P388/VCR cells allografted in B6D2F1 mouse assessed as increase in host lifespan at 0.90 mg/kg, ip administered on days 1, 5 and 9; type: functional; details: dose 0.9 mg/kg; route intraperitoneal; in short: as §3
[15] = test system: P388/S; experiment: Antitumor activity against mouse P388/S cells allografted in CD2F1 mouse assessed as increase in host lifespan at 1.00 mg/kg, ip administered on days 1, 5 and 9; type: functional; details: route intraperitoneal; in short: as §4
[16] = Antitumor activity against mouse P1534 cells allografted in DBA2 mouse assessed as tumor growth inhibition at 0.20 mg/kg, ip administered daily for 8 to 10 days; type: functional; details: route intraperitoneal, read-out: TGI; in short: as §2
[17] = test system: P388/VCR; experiment: Antitumor activity against mouse P388/VCR cells allografted in CD2F1 mouse assessed as increase in host lifespan at 1.00 mg/kg, ip administered on days 1, 5 and 9; type: functional; details: route intraperitoneal; in short: as §4
[18] = test system: P388/S; experiment: Antitumor activity against mouse P388/S cells allografted in CD2F1 mouse assessed as increase in host lifespan at 0.36 mg/kg, ip administered on days 1, 5 and 9; type: functional; details: route intraperitoneal; in short: as §4
[19] = test system: Mus musculus; experiment: Toxicity in CD2F1 mouse allografted with mouse P388/VCR cells at 1.67 mg/kg, ip administered on days 1, 5 and 9; type: organism-based; set-up: dose 1.67 mg/kg, route intraperitoneal; details: in vivo
[20] = test system: P388/VCR; experiment: Antitumor activity against mouse P388/VCR cells allografted in B6D2F1 mouse assessed as increase in host lifespan at 0.60 mg/kg, ip administered on days 1, 5 and 9; type: functional; details: dose 0.6 mg/kg; route intraperitoneal; in short: as §3

Structure (SMILES): CC[C@]1(O)C[C@H]2CN(CCc3c([nH]c4ccccc34)[C@@](C(=O)OC)(c3cc4c(cc3OC)N(C=O)[C@H]3[C@@](O)(C(=O)OC)[C@H](OC(C)=O)[C@]5(CC)C=CCN6CC[C@]43[C@@H]65)C2)C1.O=S(=O)(O)O [VINCRISTINE SULFATE]
- Activity [1]: 10%
- inhibition in vivo at 0.25 mg/kg [2]: 76%
- Activity [3]: 0%
- Activity [4]: 0%
- Activity [5]: 96%
- inhibition in vivo at 0.1 mg/kg [6]: 51%
- LD50 [7]: 2.1 mg/kg
- Activity [8]: Toxic
- Activity [9]: 15 days
- Activity [10]: 0%
- Activity [11]: 83%
- Activity [12]: 40%
- Activity [13]: 50%
- Activity [14]: 0%
- Activity [15]: 138%
- inhibition in vivo at 0.2 mg/kg [16]: 76%
- Activity [17]: 0%
- Activity [18]: 83%
- Activity [19]: Toxic
- Activity [20]: 5%
